Assay results taken from ChEMBL document CHEMBL3102740, “Antcamphins A-L, ergostanoids from Antrodia camphorata” (J Nat Prod, 2014).
pIC50: −log10 of the molar value.

Legend:
Hs68 = assay: Cytotoxicity against human HS68 cells at 25 to 200 uM after 48 hrs by SRB assay; type: cell-based; settings: hs68, 48 h
Summary of the method: (§1)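 Cells exposed to each compound for 48 h; growth measured by sulforhodamine B staining. Compounds dissolved in DMSO, then diluted into growth medium. Cisplatin served as positive control. IC50 values derived from the SRB read-out.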

MDA-MB-231 = assay: Cytotoxicity against human MDA-MB-231 cells after 48 hrs by SRB assay; type: functional, cell-based; settings: MDA-MB-231, 48 h; summary of the method: as §1
A549 = assay: Cytotoxicity against human A549 cells after 48 hrs by SRB assay; type: functional, cell-based; settings: A549, 48 h; summary of the method: as §1

Row | SMILES | Activity (Hs68) | pIC50 (MDA-MB-231) | pIC50 (A549)
1 | C=C(CC[C@@H](C)[C@H]1CC[C@H]2C3=C(C(=O)C[C@]12C)[C@@]1(C)CC[C@@H](O)[C@](C)(O)[C@@H]1C[C@@H]3O)[C@@H](C)C(=O)O | Non-toxic | – | –
2 | C[C@@H]1[C@H](O)CC[C@]2(C)C3=C(C(=O)C[C@@H]12)[C@@H]1CC[C@H]([C@H](C)CCO)[C@@]1(C)[C@@H](O)C3=O | Non-toxic | – | –
3 | CC(=O)CC[C@@H](C)[C@H]1CC[C@H]2C3=C(C(=O)C[C@]12C)[C@@]1(C)CCC(=O)[C@@H](C)[C@@H]1CC3=O | Non-toxic | 4.34 | 4.18
4 | C/C(C=O)=C(/C)CC[C@@H](C)[C@H]1CC[C@H]2C3=C(C(=O)C[C@]12C)[C@@]1(C)CCC(=O)[C@@H](C)[C@@H]1CC3 | Non-toxic | – | –
5 | C/C(C=O)=C(\C)CC[C@@H](C)[C@H]1CC[C@H]2C3=C(C(=O)C[C@]12C)[C@@]1(C)CCC(=O)[C@@H](C)[C@@H]1CC3 | Non-toxic | – | –
6 | C=C(CC[C@@H](C)[C@H]1CC[C@H]2C3=C(C(=O)C[C@]12C)[C@@]1(C)CCC(=O)[C@](C)(O)[C@@H]1C[C@@H]3O)[C@H](C)C(=O)O | Non-toxic | 4.23 | 4.10
7 | C=C(CC[C@@H](C)[C@H]1CC[C@H]2C3=C(C(=O)C[C@]12C)[C@@]1(C)CCC(=O)[C@](C)(O)[C@@H]1C[C@@H]3O)[C@@H](C)C(=O)O | Non-toxic | 4.17 | 4.18
8 | C=C(CC[C@@H](C)[C@H]1CC[C@H]2C3=C(C(=O)C[C@]12C)[C@@]1(C)CCC(=O)[C@](C)(O)[C@@H]1C[C@@H]3O)[C@H](C)C(=O)OC | Non-toxic | 4.11 | 4.14
9 | C=C(CC[C@@H](C)[C@H]1CC[C@H]2C3=C(C(=O)C[C@]12C)[C@@]1(C)CCC(=O)[C@](C)(O)[C@@H]1C[C@@H]3O)[C@@H](C)C(=O)OC | Non-toxic | 4.15 | 4.03
10 | C=C(CC[C@@H](C)[C@H]1CC[C@H]2C3=C(C(=O)[C@H](O)[C@]12C)[C@@]1(C)CCC(=O)[C@@H](C)[C@@H]1CC3=O)[C@@H](C)C(=O)O | Non-toxic | – | –
11 | C=C(CC[C@@H](C)[C@H]1CC[C@H]2C3=C(C(=O)[C@H](O)[C@]12C)[C@@]1(C)CCC(=O)[C@@H](C)[C@@H]1CC3=O)[C@H](C)C(=O)O | Non-toxic | 4.15 | 4.07
12 | C=C(CC[C@@H](C)[C@H]1CC[C@H]2C3=C(C(=O)C[C@]12C)[C@@]1(C)CC[C@H](O)[C@@H](C)[C@@H]1C[C@@H]3O)[C@H](C)C(=O)O | Non-toxic | – | –
13 | C=C(CC[C@@H](C)[C@H]1CC[C@H]2C3=C(C(=O)C[C@]12C)[C@@]1(C)CC[C@H](O)[C@@H](C)[C@@H]1C[C@@H]3O)[C@@H](C)C(=O)O | Non-toxic | – | –
14 | C=C(CC[C@@H](C)[C@H]1CC[C@H]2C3=C(C(=O)[C@H](O)[C@]12C)[C@@]1(C)CC[C@@H](O)[C@@H](C)[C@@H]1CC3=O)[C@@H](C)C(=O)O | Non-toxic | 4.63 | 4.66
15 | C=C(CC[C@@H](C)[C@H]1CC[C@H]2C3=C(C(=O)[C@H](O)[C@]12C)[C@@]1(C)CC[C@@H](O)[C@@H](C)[C@@H]1CC3=O)[C@H](C)C(=O)O | Non-toxic | 4.41 | 4.48
16 | C=C(CC[C@@H](C)[C@H]1CC[C@H]2C3=C(C(=O)C[C@]12C)[C@@]1(C)CCC(=O)[C@@H](C)[C@@H]1CC3=O)[C@@H](C)C(=O)O | Non-toxic | 4.48 | 4.38
17 | C=C(CC[C@@H](C)[C@H]1CC[C@H]2C3=C(C(=O)C[C@]12C)[C@@]1(C)CCC(=O)[C@@H](C)[C@@H]1C[C@@H]3O)[C@H](C)C(=O)O | Non-toxic | 4.13 | 4.12
18 | C=C(CC[C@@H](C)[C@H]1CC[C@H]2C3=C(C(=O)C[C@]12C)[C@@]1(C)CCC(=O)[C@@H](C)[C@@H]1C[C@@H]3O)[C@@H](C)C(=O)O | Non-toxic | 4.60 | 4.48
19 | C=C(CC[C@@H](C)[C@H]1CC[C@H]2C3=C(C(=O)C[C@]12C)[C@@]1(C)CC[C@@H](O)[C@](C)(O)[C@@H]1C[C@@H]3O)[C@H](C)C(=O)O | Non-toxic | – | –
20 | C=C(CC[C@@H](C)[C@H]1CC=C2C3=C(C(=O)C[C@@]21C)[C@@]1(C)CCC(=O)[C@@H](C)[C@@H]1C[C@@H]3O)C(C)C(=O)O (some centres not stated) | Non-toxic | 4.50 | 4.39
21 | C=C(CC[C@@H](C(=O)O)[C@H]1C[C@H](O)[C@@]2(C)C3=CC[C@H]4C(C)(C)[C@@H](O)CC[C@]4(C)C3=CC[C@]12C)C(C)C | Non-toxic | – | –
22 | C=C(CC[C@@H](C(=O)O)[C@H]1C[C@H](O)[C@@]2(C)C3=CC[C@H]4C(C)(C)C(=O)CC[C@]4(C)C3=CC[C@]12C)C(C)C | Non-toxic | – | –
23 | C=C(CC[C@@H](C(=O)O)[C@H]1C[C@H](OC(C)=O)[C@@]2(C)C3=CC[C@H]4C(C)(C)[C@@H](O)CC[C@]4(C)C3=CC[C@]12C)C(C)C | Non-toxic | – | –
24 | C=C(CC[C@@H](C)[C@H]1CC[C@H]2C3=C(C(=O)C[C@]12C)[C@@]1(C)CCC(=O)[C@@H](C)[C@@H]1CC3)C(C)C(=O)O (some centres not stated) [ANTCIN A] | Non-toxic | 4.53 | 4.40
25 | C=C(CC[C@@H](C)[C@H]1CC[C@H]2C3=C(C(=O)C[C@]12C)[C@@]1(C)CCC(=O)[C@@H](C)[C@@H]1CC3=O)[C@H](C)C(=O)O [ANTCIN B] | Non-toxic | 4.36 | 4.24
26 | C=C(CC[C@@H](C)[C@H]1CC[C@H]2C3=C(C(=O)[C@H](O)[C@]12C)[C@@]1(C)CC[C@@H](O)[C@@H](C)[C@@H]1C[C@@H]3O)C(C)C(=O)O (some centres not stated) [CAMPHORATIN A] | Non-toxic | 4.03 | 4.04
27 | C=C(CC[C@@H](C)[C@H]1CC[C@H]2C3=C(C(=O)C[C@]12C)[C@@]1(C)CC[C@@H](O)[C@](C)(O)[C@@H]1CC3=O)C(C)C(=O)O (some centres not stated) [CAMPHORATIN C] | Non-toxic | 4.20 | 4.31
28 | C=C(CC[C@@H](C(=O)O)[C@H]1CC[C@@]2(C)C3=CC[C@H]4C(C)(C)[C@@H](O)CC[C@]4(C)C3=CC[C@]12C)C(C)C [DEHYDROEBURICOIC ACID] | Non-toxic | – | –
29 | C=C(CC[C@@H](C(=O)O)[C@H]1CC[C@@]2(C)C3=C(CC[C@]12C)[C@@]1(C)CC[C@H](O)C(C)(C)[C@@H]1CC3)C(C)C [EBURICOIC ACID] | Non-toxic | – | –
30 | C=C(CC[C@@H](C(=O)O)[C@H]1C[C@H](O)[C@@]2(C)C3=C(CC[C@]12C)[C@@]1(C)CC[C@H](O)C(C)(C)[C@@H]1CC3)C(C)C [SULFURENIC ACID] | Non-toxic | – | –
